Data published in ChEMBL document CHEMBL1135690, “Benzodiazepine receptor ligands. 7. Synthesis and pharmacological evaluation of new 3-esters of the 8-chloropyrazolo[5,1-c][1,2,4]benzotriazine 5-oxide. 3-(2-Thienylmethoxycarbonyl) derivative: an anxioselective agent in rodents” (J Med Chem, 2002).

Assays:
[1] = biological target: GABA-A receptor; anion channel; set-up: species or system Bos taurus
[2] = Displacement of [3H]-Ro-15-1788 from rat GABA-A receptor alpha-2-beta-2-gamma-2 subunits expressed in HEK293 cells; type: cell-based
Summary of the method: (§1)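 Recombinant rat GABA-A subtypes are stably expressed in HEK293 cells grown in MEM/EBSS with 10% FCS at 37 °C. Membranes are made in 10 mM potassium phosphate pH 7.4 and resuspended with 100 mM KCl. Incubation uses 1–2 nM [3H]Ro15-1788 with compound at 10^-9–10^-5 M (≥6 concentrations), 1 h at 4 °C. […] Ki comes from Cheng–Prusoff, n=5, in triplicate.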

[3] = biological target: T1, GABA-A receptor; alpha-1/beta-2/gamma-2 (Rattus norvegicus, UniProt P18508+P62813+P63138); test: (§2) Displacement of [3H]Ro-151788 from rat GABA-A receptor alpha-1-beta-2-gamma-2 subunits expressed in HEK293 cells; type: cell-based
T1 sequence (P18508 whole entry): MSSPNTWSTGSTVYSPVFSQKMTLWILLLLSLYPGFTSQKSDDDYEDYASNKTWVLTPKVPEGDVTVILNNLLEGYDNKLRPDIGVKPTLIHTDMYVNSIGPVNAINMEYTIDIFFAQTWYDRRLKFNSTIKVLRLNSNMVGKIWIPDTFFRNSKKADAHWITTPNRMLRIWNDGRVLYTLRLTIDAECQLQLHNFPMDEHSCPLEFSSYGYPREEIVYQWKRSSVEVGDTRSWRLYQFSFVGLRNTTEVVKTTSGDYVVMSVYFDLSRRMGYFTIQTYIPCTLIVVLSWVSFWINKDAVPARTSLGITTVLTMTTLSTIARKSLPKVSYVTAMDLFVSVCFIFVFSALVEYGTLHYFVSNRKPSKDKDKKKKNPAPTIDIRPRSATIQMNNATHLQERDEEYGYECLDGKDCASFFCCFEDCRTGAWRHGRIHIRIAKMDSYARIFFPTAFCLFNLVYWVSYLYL
T1 sequence (P62813 whole entry): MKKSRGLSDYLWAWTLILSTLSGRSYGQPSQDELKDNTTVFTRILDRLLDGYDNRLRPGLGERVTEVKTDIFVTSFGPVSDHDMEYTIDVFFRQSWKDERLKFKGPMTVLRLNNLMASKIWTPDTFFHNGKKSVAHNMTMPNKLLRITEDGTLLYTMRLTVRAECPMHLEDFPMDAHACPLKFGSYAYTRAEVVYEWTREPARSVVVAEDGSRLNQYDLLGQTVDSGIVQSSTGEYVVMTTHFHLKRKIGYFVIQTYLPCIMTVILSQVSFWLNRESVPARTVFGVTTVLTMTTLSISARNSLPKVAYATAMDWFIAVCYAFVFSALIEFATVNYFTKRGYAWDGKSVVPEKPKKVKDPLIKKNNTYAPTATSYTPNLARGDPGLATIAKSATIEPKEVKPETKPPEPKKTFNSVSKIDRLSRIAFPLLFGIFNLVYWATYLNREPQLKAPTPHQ
T1 sequence (P63138 whole entry): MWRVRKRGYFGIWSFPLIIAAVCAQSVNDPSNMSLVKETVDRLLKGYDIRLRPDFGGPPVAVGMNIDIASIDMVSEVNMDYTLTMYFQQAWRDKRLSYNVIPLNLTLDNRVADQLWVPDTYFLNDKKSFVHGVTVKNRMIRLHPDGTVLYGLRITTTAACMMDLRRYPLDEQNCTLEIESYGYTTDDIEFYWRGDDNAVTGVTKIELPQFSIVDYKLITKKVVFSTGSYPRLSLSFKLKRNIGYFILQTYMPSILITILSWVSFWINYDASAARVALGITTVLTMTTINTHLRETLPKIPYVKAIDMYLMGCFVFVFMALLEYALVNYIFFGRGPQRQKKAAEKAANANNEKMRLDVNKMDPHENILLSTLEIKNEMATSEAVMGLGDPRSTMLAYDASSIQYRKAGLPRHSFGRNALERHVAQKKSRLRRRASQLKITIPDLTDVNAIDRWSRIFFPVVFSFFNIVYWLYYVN
Summary of the method: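 Membranes from HEK293 cells stably expressing recombinant rat GABA-A subtypes, homogenized in 10 mM potassium phosphate pH 7.4 and resuspended with 100 mM KCl. Incubation with 1–2 nM [3H]Ro15-1788 and test compound (10^-9–10^-5 M, at least six concentrations; DMSO ≤1%) for 1 h at 4 °C to equilibrium.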

[4] = biological target: GABA A receptor alpha-3/beta-2/gamma-2 (Rattus norvegicus, UniProt P18508+P20236+P63138); test: Displacement of [3H]Ro-151788 from rat GABA-A receptor alpha-3-beta-2-gamma-2 subunits expressed in HEK293 cells; type: cell-based
GABA A receptor alpha-3/beta-2/gamma-2, sequence (P18508 whole entry): as the sequence (P18508 whole entry) above
GABA A receptor alpha-3/beta-2/gamma-2, sequence (P20236 whole entry): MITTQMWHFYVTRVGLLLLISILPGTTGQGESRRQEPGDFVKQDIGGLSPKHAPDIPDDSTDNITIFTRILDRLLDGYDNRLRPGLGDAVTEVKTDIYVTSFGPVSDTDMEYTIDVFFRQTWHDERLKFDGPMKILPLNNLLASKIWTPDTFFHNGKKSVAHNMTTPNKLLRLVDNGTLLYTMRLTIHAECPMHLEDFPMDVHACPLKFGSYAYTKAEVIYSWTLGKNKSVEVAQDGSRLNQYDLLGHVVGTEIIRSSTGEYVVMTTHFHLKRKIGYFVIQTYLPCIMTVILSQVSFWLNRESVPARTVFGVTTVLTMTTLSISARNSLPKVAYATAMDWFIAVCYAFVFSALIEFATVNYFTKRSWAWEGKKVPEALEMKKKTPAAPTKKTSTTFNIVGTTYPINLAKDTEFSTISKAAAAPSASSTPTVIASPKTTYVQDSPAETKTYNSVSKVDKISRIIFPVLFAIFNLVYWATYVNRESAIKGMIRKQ
GABA A receptor alpha-3/beta-2/gamma-2, sequence (P63138 whole entry): as the sequence (P63138 whole entry) above

[5] = Displacement of [3H]Ro-151788 from rat GABA-A receptor alpha-5-beta-3-gamma-2 subunits expressed in HEK293 cells; type: cell-based
Summary of the method: as §1

Mus musculus [6] = test: Percent anticonvulsant activity against pentylenetetrazole (PTZ)-induced attacks at 1 mg/kg peroral dose; type: functional; conditions: route oral
Summary of the method: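 Male CD-1 mice are dosed po in 1% CMC (flumazenil ip). PTZ (90 mg/kg sc, in 0.9% saline) is injected 30 min later. Clonic generalized convulsions are scored over 30 min, with % protection compared with controls by χ2 analysis.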

Mus musculus [7] = test: Percent anticonvulsant activity against pentylenetetrazole (PTZ)-induced attacks at 10 mg/kg peroral dose; type: functional; conditions: route oral
Summary of the method: (§3)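 Male CD-1 mice dosed po in 1% carboxymethylcellulose, 30 min before PTZ (90 mg/kg sc, in 0.9% saline). Occurrence of clonic generalized convulsions noted over 30 min; χ² analysis vs control mice.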

Mus musculus [8] = test: Percent anticonvulsant activity against pentylenetetrazole (PTZ)-induced attacks at 100 mg/kg peroral dose; type: functional; conditions: route oral
Summary of the method: as §3

Mus musculus [9] = test: Percent anticonvulsant activity against pentylenetetrazole (PTZ)-induced attacks at 3 mg/kg peroral dose; type: functional; conditions: route oral
Summary of the method: as §3

Mus musculus [10] = test: Percent anticonvulsant activity against pentylenetetrazole (PTZ)-induced attacks at 30 mg/kg peroral dose; type: functional; conditions: route oral
Summary of the method: as §3

Mus musculus [11] = test: Anxiolytic activity in mice using light-dark box and % time spent in light was reported at 1 mg/kg peroral dose; type: functional; conditions: route oral
Summary of the method: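 Light-dark box in male CD-1 mice. Ligands are given po in 1% CMC, flumazenil ip. Each mouse is placed in the centre of the lit area facing away from the dark one and explores for 5 min. Time in the illuminated side and number of transfers between compartments are recorded. Means ± SEM.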

Mus musculus [12] = test: Anxiolytic activity in mice using light-dark box and % time spent in light was reported at 10 mg/kg peroral dose; type: functional; conditions: route oral
Summary of the method: (§4)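 Male CD-1 mice (22–24 g) given drug po in 1% carboxymethylcellulose (10 mL/kg). Each mouse placed in the centre of the lighted area facing away from the dark compartment and allowed to explore for 5 min; time spent in the illuminated side and number of transfers between compartments recorded. Tests run between 10:00 and 15:00.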

Mus musculus [13] = test: Anxiolytic activity in mice using light-dark box and % time spent in light was reported at 100 mg/kg peroral dose; type: functional; conditions: route oral
Summary of the method: as §4

Mus musculus [14] = test: Anxiolytic activity in mice using light-dark box and % time spent in light was reported at 3 mg/kg peroral dose; type: functional; conditions: route oral
Summary of the method: as §4

Mus musculus [15] = test: Anxiolytic activity in mice using light-dark box and % time spent in light was reported at 30 mg/kg peroral dose; type: functional; conditions: route oral
Summary of the method: as §4

Mus musculus [16] = test: Motor coordination of mouse as number of falls in 30 sec was reported after 1 mg/kg peroral dose using rotarod test; type: functional; conditions: route oral
Summary of the method: (§5)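 Male CD-1 mice are dosed po in 1% CMC (flumazenil ip). Falls from a rota rod turning at 24 rpm are counted over 30 s, 25 min after drug administration, and compared with vehicle-treated mice. Means ± SEM.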

Mus musculus [17] = test: Motor coordination of mouse as number of falls in 30 sec was reported after 10 mg/kg peroral dose using rotarod test; type: functional; conditions: route oral
Summary of the method: as §5

Mus musculus [18] = test: Motor coordination of mouse as number of falls in 30 sec was reported after 100 mg/kg peroral dose using rotarod test; type: functional; conditions: route oral
Summary of the method: (§6)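 Male CD-1 mice dosed po (suspension in 1% carboxymethylcellulose, 10 mL/kg). Rota rod turning at 24 rpm; falls from the rod counted over 30 s, 25 min after drug administration.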

Mus musculus [19] = test: Motor coordination of mouse as number of falls in 30 sec was reported after 3 mg/kg peroral dose using rotarod test; type: functional; conditions: route oral
Summary of the method: as §6

Mus musculus [20] = test: Motor coordination of mouse as number of falls in 30 sec was reported after 30 mg/kg peroral dose using rotarod test; type: functional; conditions: route oral
Summary of the method: as §6

Mus musculus [21] = test: Anxiolytic activity in mice using light-dark box and no. of transfers between compartments were reported at 100 mg/kg peroral dose; type: functional; conditions: route oral
Summary of the method: as §4

Mus musculus [22] = test: Anxiolytic activity in mice using light-dark box and no. of transfers between compartments were reported at 1 mg/kg peroral dose; type: functional; conditions: route oral
Summary of the method: as §4

Mus musculus [23] = test: Anxiolytic activity in mice using light-dark box and no. of transfers between compartments were reported at 3 mg/kg peroral dose; type: functional; conditions: route oral
Summary of the method: as §4

Mus musculus [24] = test: Anxiolytic activity in mice using light-dark box and no. of transfers between compartments were reported at 30 mg/kg peroral dose; type: functional; conditions: route oral
Summary of the method: as §4

[25] = Anticonvulsant activity electroshock induced convulsions and % lethality obtained at dose of 30 mg/kg; type: organism-based; set-up: dose 30 mg/kg; conditions: mouse, in vivo, read-out: Lethality
Summary of the method: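 Male CD-1 mice (22–24 g), groups of 10–16, dosed po in 1% carboxymethylcellulose at 10 mL/kg. Electroshock (40 mA, 0.2 s, 50 Hz) applied to the corneas 30 min after dosing. End point is tonic hind limb extension; % protection and % lethality are recorded against vehicle-treated mice (χ2 analysis).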

Mus musculus [26] = test: Anticonvulsant activity electroshock induced convulsions in hind limb of mice at a dose of 30 mg/kg; type: functional, Hindlimb
Summary of the method: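 Male CD-1 mice (22–24 g); oral dosing as suspension in 1% carboxymethylcellulose (10 mL/kg), 30 min before corneal electroshock (40 mA, 0.2 s, 50 Hz). Groups of 10–16 mice; end point tonic hind limb extension; lethality also recorded; χ² analysis vs CMC-treated mice.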

Mus musculus [27] = test: Anxiolytic activity in mice using light-dark box and no. of transfers between compartments were reported at 10 mg/kg peroral dose; type: functional; conditions: route oral
Summary of the method: as §4

[28] = biological target: T1, GABA-A receptor; alpha-1/beta-2/gamma-2; test: as §2; type: cell-based; remark: listed apart in the source
Mus musculus [29] = test: Motor coordination of mouse as number of falls in 30 sec was reported after 100 mg/kg intraperitoneal dose using rotarod test; type: functional
Summary of the method: as §5

Mus musculus [30] = test: Motor coordination of mouse as number of falls in 30 sec was reported after 30 mg/kg intraperitoneal dose using rotarod test; type: functional
Summary of the method: as §5

Mus musculus [31] = test: Anxiolytic activity in mice using light-dark box and no. of transfers between compartments were reported at 100 mg/kg intraperitoneal dose; type: functional
Mus musculus [32] = test: Anxiolytic activity in mice using light-dark box and no. of transfers between compartments were reported at 30 mg/kg intraperitoneal dose; type: functional
Mus musculus [33] = test: Anxiolytic activity in mice using light-dark box and % time spent in light was reported at 100 mg/kg intraperitoneal dose; type: functional
Mus musculus [34] = test: Anxiolytic activity in mice using light-dark box and % time spent in light was reported at 30 mg/kg intraperitoneal dose; type: functional
Mus musculus [35] = test: Percent anticonvulsant activity against pentylenetetrazole (PTZ)-induced attacks at 100 mg/kg intraperitoneal dose.; type: functional
Mus musculus [36] = test: Percent anticonvulsant activity against pentylenetetrazole (PTZ)-induced attacks at 30 mg/kg intraperitoneal dose.; type: functional

O=C(OCc1cccs1)c1cnn2c1n[n+]([O-])c1ccc(Cl)cc12
Ki [1]: 6.8 nM | Ki [2]: 26 nM | Ki [3]: 3 nM | Ki [4]: 12 nM | Ki [5]: 8.6 nM | Activity (Mus musculus [6]): 20% | Activity (Mus musculus [7]): 15.38% | Activity (Mus musculus [8]): 20% | Activity (Mus musculus [9]): 0% | Activity (Mus musculus [10]): 40% | Activity (Mus musculus [11]): 12.89% | Activity (Mus musculus [12]): 155.1% | Activity (Mus musculus [13]): 157.1% | Activity (Mus musculus [14]): 170.8% | Activity (Mus musculus [15]): 144.3% | No. of falls (Mus musculus [16]): 0.1 | No. of falls (Mus musculus [17]): 0.15 | No. of falls (Mus musculus [18]): 0 | No. of falls (Mus musculus [19]): 0.1 | No. of falls (Mus musculus [20]): 0.1 | No. of transfers (Mus musculus [21]): 14.6 | No. of transfers (Mus musculus [22]): 21.1 | No. of transfers (Mus musculus [23]): 15.6 | No. of transfers (Mus musculus [24]): 20.5 | mortality [25]: 40% | Activity (Mus musculus [26]): 0% | No. of transfers (Mus musculus [27]): 16.6

[O-][n+]1nc2c(-c3ccsc3)cnn2c2cc(Cl)ccc21
Ki [2]: 12 nM | Ki [28]: 4.1 nM | Ki [4]: 33 nM | Ki [5]: 18 nM

CCOC(=O)c1ncn2c1CN(C)C(=O)c1cc(F)ccc1-2 [FLUMAZENIL]
No. of falls (Mus musculus [29]): 0.4 | No. of falls (Mus musculus [30]): 0.33 | No. of transfers (Mus musculus [31]): 15.2 | No. of transfers (Mus musculus [32]): 11.8 | Activity (Mus musculus [33]): 119% | Activity (Mus musculus [34]): 90.36% | Activity (Mus musculus [35]): 5.3% | Activity (Mus musculus [36]): 11.1%
